Experimental data from ChEMBL document CHEMBL1123957, “Cholecystokinin antagonists. Synthesis and biological evaluation of 3-substituted 1,4-benzodiazepin-2-amines” (J Med Chem, 1988).

Tests used:
[1] = target: T1, Cholecystokinin receptor (Rattus norvegicus, UniProt P30551+P30553); test: Binding affinity towards cholecystokinin receptor by the displacement of [125I]CCK-33 in rat pancreatic tissue
T1 sequence (P30551 whole entry): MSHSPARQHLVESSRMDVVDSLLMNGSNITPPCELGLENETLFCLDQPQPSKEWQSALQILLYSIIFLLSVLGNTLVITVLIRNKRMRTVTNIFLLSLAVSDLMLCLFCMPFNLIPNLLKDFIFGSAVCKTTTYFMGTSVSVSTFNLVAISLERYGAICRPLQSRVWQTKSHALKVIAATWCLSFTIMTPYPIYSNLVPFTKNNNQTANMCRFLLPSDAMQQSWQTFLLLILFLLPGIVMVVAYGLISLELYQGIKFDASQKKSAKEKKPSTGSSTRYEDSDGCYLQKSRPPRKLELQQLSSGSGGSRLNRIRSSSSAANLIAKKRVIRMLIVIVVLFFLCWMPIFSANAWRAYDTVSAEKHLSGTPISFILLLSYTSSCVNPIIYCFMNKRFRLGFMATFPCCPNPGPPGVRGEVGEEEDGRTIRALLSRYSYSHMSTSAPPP
T1 sequence (P30553 whole entry): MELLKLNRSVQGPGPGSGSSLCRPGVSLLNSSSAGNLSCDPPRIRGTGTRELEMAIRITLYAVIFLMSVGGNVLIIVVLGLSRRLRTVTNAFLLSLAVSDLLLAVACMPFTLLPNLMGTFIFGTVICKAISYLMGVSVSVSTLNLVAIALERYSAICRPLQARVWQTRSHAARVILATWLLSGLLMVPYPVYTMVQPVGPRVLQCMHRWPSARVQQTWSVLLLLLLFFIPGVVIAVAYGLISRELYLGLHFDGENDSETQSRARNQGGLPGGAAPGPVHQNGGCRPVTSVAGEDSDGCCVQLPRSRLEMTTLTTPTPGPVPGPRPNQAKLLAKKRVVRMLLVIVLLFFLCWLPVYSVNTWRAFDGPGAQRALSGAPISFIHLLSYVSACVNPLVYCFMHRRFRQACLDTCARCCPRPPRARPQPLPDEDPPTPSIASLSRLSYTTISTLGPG
In short: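 Radioligand displacement assays: [125I]CCK-33 binding to rat pancreas or guinea pig cerebral cortex tissue, and [125I]gastrin binding to guinea pig gastric glands, each run by earlier-described methods. Reported values are means of triplicate determinations.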

[2] = species on record: Cavia porcellus; test: Inhibition of binding of [125I]gastrin to guinea pig gastric glands; conditions: Stomach

Fc1ccccc1C1=N[C@H](Cc2c[nH]c3ccccc23)C(Nc2ccccc2)=Nc2ccccc21
IC50 [1]: 34 µM

N#CNC1=Nc2ccccc2C(c2ccccc2F)=N[C@@H]1Cc1c[nH]c2ccccc12
IC50 [1]: 2 µM

O=C(O)CNC1=Nc2ccccc2C(c2ccccc2F)=N[C@@H]1Cc1c[nH]c2ccccc12
IC50 [1]: 3.6 µM
IC50 [2]: 2.5 µM

CNC1=Nc2ccccc2C(c2ccccc2NC)=N[C@@H]1Cc1c[nH]c2ccccc12
IC50 [1]: 100 µM
IC50 [2]: 100 µM

CNC1=Nc2ccccc2C(c2ccccc2F)=N[C@@H]1Cc1c[nH]c2ccccc12
IC50 [1]: 4.4 µM
IC50 [2]: 67 µM

CCCNC1=Nc2ccccc2C(c2ccccc2F)=N[C@@H]1Cc1c[nH]c2ccccc12
IC50 [1]: 2.7 µM
IC50 [2]: 100 µM

CCOC(=O)CNC1=Nc2ccccc2C(c2ccccc2F)=N[C@@H]1Cc1c[nH]c2ccccc12
IC50 [1]: 23 µM
IC50 [2]: 100 µM

NC1=Nc2ccccc2C(c2ccccc2F)=N[C@@H]1Cc1c[nH]c2ccccc12
IC50 [1]: 1.7 µM
IC50 [2]: 100 µM

CNC1=Nc2ccc(Cl)cc2C(c2ccccc2)=[N+]([O-])C1 [CHLORDIAZEPOXIDE]
IC50 [1]: 100 µM
IC50 [2]: 100 µM
